# Results as given in ChEMBL document CHEMBL2434933, “Synthesis, physicochemical properties of allopurinol derivatives and their biological activity against Trypanosoma cruzi” (Eur J Med Chem, 2013).
# Calls of active or inactive are those of the source. The rule behind the calls is not given here.
# Columns and labels:
# [1] = Stability of the compound in 0.1 M SDS-0.01 M 7.5% (v/v) 1-propanol-NaH2PO4/H3PO4 assessed as compound recovery at 3.5 x 10^-7 mol/ml by micellar liquid chromatography; type: physicochemical
# Method in brief: (§1)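 Recovery: N1-acyl compounds were spiked at 7.5 x 10^-9, 6 x 10^-8 and 3.5 x 10^-7 mol/mL (ten replicates each) into pH 1.2 and 6.8 buffers, SGF and SIF. Analysis used MLC with 0.1 M SDS–7.5% 1-propanol–0.01 M NaH2PO4/H3PO4 pH 3.0, at 1 mL/min, 25 °C and 276 nm. Recovery was calculated against working standards.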
# [2] = Stability of the compound in buffer at 37 degC at pH 1.2 after 1 hr in presence of pepsin; type: ADME; conditions: isolated protein, pH 1.2, 1 h
# Method in brief: (§2)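 Compounds came from DMSO stocks of 1.0 x 10^-4 mol/mL. They were incubated at 37 °C in buffer pH 1.2 or SGF (pepsin) for 1 h, and in buffer pH 6.8 or SIF (pancreatin) for 3 h. Samples were analysed by micellar LC. Percent degradation was reported; kinetics were treated as pseudo-first-order.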
# [3] = Intrinsic solubility of the compound in standard phosphate buffer at pH 6.8 at 37 degC after 24 hrs by shake-flask method; type: physicochemical; conditions: read-out: Intrinsic_solubility
# Method in brief: (§3)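 Shake-flask intrinsic solubility: solid compound was added to phosphate buffer until excess remained undissolved. The thermostated saturated solution was shaken for 24 h to reach equilibrium, at 25 °C and at 37 °C.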
# [4] = Stability of the compound in 0.1 M SDS-0.01 M 7.5% (v/v) 1-propanol-NaH2PO4/H3PO4 assessed as compound recovery at 6 x 10^-8 mol/ml by micellar liquid chromatography; type: physicochemical; method in brief: as §1
# Plasma = test: Metabolic stability of the compound in human plasma; type: ADME, cell-free
# Method in brief: (§4)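 Stability in human plasma was followed by micellar LC, with allopurinol tracked as product. Pseudo-first-order kinetics gave t1/2 or kobs.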
# [5] = Intrinsic solubility of the compound in standard phosphate buffer at pH 6.8 at 25 degC after 24 hrs by shake-flask method; type: physicochemical; conditions: read-out: Intrinsic_solubility; method in brief: as §3
# [6] = Stability of the compound in simulated intestinal fluid assessed as retention time by micellar liquid chromatography; type: physicochemical; conditions: simulated gi fluid
# [7] = Stability of the compound in simulated intestinal fluid at 37 degC after 3 hrs; type: physicochemical; conditions: simulated gi fluid; method in brief: as §2
# [8] = Stability of the compound in buffer at 37 degC at pH 6.8 after 3 hrs in presence of pancreatin; type: ADME; conditions: pH 6.8, 3 h; method in brief: as §2
# [9] = Octanol-water partition coefficient, log P of the compound by RP-HPLC analysis; type: physicochemical
# Method in brief: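 RP-HPLC lipophilicity: isocratic buffer pH 5.5–MeOH, 30–75% MeOH in 5% steps. Three injections per compound and five per standard at each ratio. log k' = log(tR − t0)/t0 was computed from retention times.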
# [10] = Stability of the compound in simulated gastric fluid at 37 degC after 1 hr; type: physicochemical; conditions: simulated gi fluid; method in brief: as §2
# [11] = Stability of the compound in 0.1 M SDS-0.01 M 7.5% (v/v) 1-propanol-NaH2PO4/H3PO4 assessed as compound recovery at 7.5 x 10^-9 mol/ml by micellar liquid chromatography; type: physicochemical; method in brief: as §1
# Trypanosoma cruzi [12] = test: Antimicrobial activity against Trypanosoma cruzi RA amastigotes infected in African green monkey Vero cells assessed as growth inhibition at 1 ug/ml after 72 hrs by Giemsa staining-based light microscopy; type: functional, organism-based
# Method in brief: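 RA-strain bloodstream trypomastigotes infected irradiated Vero cells (2000 rads) on coverslips at a 5:1 parasite:cell ratio for 24 h. Cells were washed, then exposed to 1 ug/mL compound for 72 h at 37 °C in 5% CO2. Coverslips were fixed in methanol and Giemsa-stained. Infected cells were scored by light microscopy against untreated infected cultures.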
# Trypanosoma cruzi [13] = test: Antimicrobial activity against blood stream form of Trypanosoma cruzi RA assessed as growth inhibition at 1 to 70 ug/ml after 24 hrs by Neubauer chamber counting analysis; type: functional, organism-based
# Method in brief: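 RA-strain bloodstream trypomastigotes were enriched from infected-mouse blood at peak parasitemia. They were used at 1.5 x 10^6/mL in RPMI 1640 with 10% FCS. Parasites were exposed for 24 h at 37 °C in 5% CO2 to 0–70 ug/mL compound from 40 mM DMSO stocks (final DMSO <0.5%). 0.5% DMSO served as negative control. Surviving parasites were counted by Neubauer chamber. Three independent experiments, each in triplicate.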
# [14] = Drug degradation in 0.1 M NaOH assessed as allopurinol formation at 1 mg/ml at 90 degC; type: physicochemical
# [15] = Drug degradation in simulated gastric fluid at 37 degC after 1 hr; type: physicochemical; conditions: read-out: Drug degradation; method in brief: as §2
# [16] = Drug degradation in 0.1 M HCl assessed as allopurinol formation at 1 mg/ml at 90 degC; type: physicochemical; conditions: buffer
# [17] = Drug degradation in 3.5% H2O2 assessed as allopurinol formation; type: physicochemical
# [18] = Drug degradation in simulated intestinal fluid at 37 degC after 3 hrs; type: physicochemical; conditions: read-out: Drug degradation; method in brief: as §2
# [19] = Stability of the compound in simulated gastric fluid assessed as retention time by micellar liquid chromatography; type: physicochemical; conditions: simulated gi fluid
# [20] = Drug degradation in buffer at 37 degC at pH 6.8 after 3 hrs in presence of pancreatin; type: physicochemical; conditions: buffer with pancreatin, read-out: Drug degradation; method in brief: as §2
# [21] = Drug degradation in buffer at 37 degC at pH 1.2 after 1 hr
# [22] = Half life in human plasma; type: ADME, cell-free; method in brief: as §4
# Trypanosoma cruzi [23] = test: Antimicrobial activity against Trypanosoma cruzi RA amastigotes infected in African green monkey Vero cells assessed as growth inhibition after 72 hrs by Giemsa staining-based light microscopy; type: functional, organism-based
# Method in brief: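 Vero cells irradiated at 2000 rads, seeded on coverslips and infected with bloodstream trypomastigotes of RA strain at 5:1 parasite:cell for 24 h. Free parasites were washed off and cultures incubated 72 h with compound, 0.5–50 range, triplicate, at 37 °C in 5% CO2. Vehicle 0.5% DMSO. Coverslips were methanol-fixed and Giemsa-stained. Infection rate and amastigotes per cell (100 infected cells) were read by light microscopy. IC50 estimated from percentage infection.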
# [24] = Cytotoxicity against mouse splenocytes assessed as cell viability at 50 times IC50 after 32 hrs by Alamar Blue assay; type: cell-based; conditions: splenocyte
# Method in brief: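 Viability was read by Alamar Blue and expressed as percent of untreated control. Two experiments, each in duplicate.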
# [25] = Drug degradation in 0.1 M NaOH at 1 mg/ml at 90 degC after 16 hrs; type: physicochemical
# Method in brief: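 Compound at 1 mg/mL was heated in 0.1 M NaOH at 90 °C for 16 h. Percent degradation was quantified by micellar liquid chromatography.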
# [26] = Stability of the compound in 0.05 M SDS-0.01 M NaH2PO4/H3PO4 assessed as compound recovery at 6 x 10^-8 mol/ml by micellar liquid chromatography; type: physicochemical
# Method in brief: (§5)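 Analytical recovery. Standards at 7.5 × 10⁻⁹, 6 × 10⁻⁸ and 3.5 × 10⁻⁷ mol/mL, ten replicates each, were spiked into pH 1.2 and pH 6.8 buffers and into SGF and SIF. They were analysed by MLC with mobile phase 0.05 M SDS–0.01 M NaH2PO4/H3PO4 pH 3.0 at 1.25 mL/min, 25 °C, detection at 250 nm. Recovery was found concentration relative to working standards.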
# [27] = Stability of the compound in 0.05 M SDS-0.01 M NaH2PO4/H3PO4 assessed as compound recovery at 3.5 x 10^-7 mol/ml by micellar liquid chromatography; type: physicochemical; method in brief: as §5
# [28] = Stability of the compound in 0.05 M SDS-0.01 M NaH2PO4/H3PO4 assessed as compound recovery at 7.5 x 10^-9 mol/ml by micellar liquid chromatography; type: physicochemical; method in brief: as §5
# [29] = Dissociation constant, pKa of the compound at 25 degC; type: physicochemical
# Method in brief: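 pKa computed with ACDpKa software. Only for the parent drug was it checked against a pH-solubility profile at 25 °C.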
# [30] = Drug degradation in 30% H2O2 assessed as allopurinol formation; type: physicochemical
Structure (SMILES),Drug recovery [1],solubility thermodynamic at 24 h [3],Drug recovery [4],Stability (Plasma),solubility thermodynamic at 24 h [5],Retention_time [6],logP [9],Drug recovery [11],growth inhibition (GI) (Trypanosoma cruzi [12]),growth inhibition (GI) (Trypanosoma cruzi [13]),Retention_time [19],other results
CCCc1nc2n[nH]cc2c(=O)[nH]1,100.27%,2560 µg/mL,99.59%,100%,2070 µg/mL,7.8 min,1.14,101.17%,,,,Stability [2]: Stable; Stability [7]: Stable; Stability [8]: Stable; Stability [10]: Stable
O=C(Cn1ccnc1[N+](=O)[O-])NCc1ccccc1,,,,,,,,,Active,,,
CCC(=O)n1ncc2c(=O)[nH]cnc21,,,,,,,,,,inactive,,
CCc1nc(O)c2c[nH]nc2n1,97.78%,940 µg/mL,97.07%,100%,710 µg/mL,4.7 min,0.52,101.19%,Active,inactive,,Stability [2]: Stable; Stability [7]: Stable; Stability [8]: Stable; Stability [10]: Stable
CC(=O)n1ncc2c(O)ncnc21,99.04%,> 65 µg/mL,102.42%,Unstable,> 65 µg/mL,,0.4,98.03%,,,3 min,Stability [14]: Unstable; degraded at 1 h [15]: 18.9%; Stability [16]: Unstable; Stability [17]: Unstable; degraded at 3 h [18]: 100%; metabolised at 3 h [20]: 100%; metabolised at 1 h [21]: 17.1%; half-life [22]: 8.4 min
CCCC(=O)n1ncc2c(=O)[nH]cnc21,,,,,,,,,Active,inactive,,IC50 (Trypanosoma cruzi [23]): 11.3 µM; inhibition (Trypanosoma cruzi [23]): Dose-dependent effect
CCC(=O)n1ncc2c(O)ncnc21,103.18%,> 65 µg/mL,103.09%,Unstable,> 65 µg/mL,,1.22,99.74%,,,4 min,Stability [14]: Unstable; degraded at 1 h [15]: 32%; Stability [16]: Unstable; Stability [17]: Unstable; degraded at 3 h [18]: 100%; metabolised at 3 h [20]: 100%; metabolised at 1 h [21]: 30.3%; half-life [22]: 9.5 min
CCCC(=O)n1ncc2c(O)ncnc21,100.3%,> 65 µg/mL,101.42%,Unstable,> 65 µg/mL,,1.99,103.11%,,,7.7 min,Activity [24]: Non-toxic; Stability [14]: Unstable; degraded at 1 h [15]: 26.5%; Stability [16]: Unstable; Stability [17]: Unstable; degraded at 3 h [18]: 100%; metabolised at 3 h [20]: 100%; metabolised at 1 h [21]: 27%; half-life [22]: 6.1 min
Oc1ncnc2[nH]ncc12 [ALLOPURINOL],97.54%,900 µg/mL,98.55%,100%,490 µg/mL,2.6 min,,102.4%,Active,,2.4 min,Stability [25]: Stable; Activity [24]: Non-toxic; IC50 (Trypanosoma cruzi [23]): 9.62 µM; inhibition (Trypanosoma cruzi [23]): Dose-dependent effect; Drug recovery [26]: 98.85%; Drug recovery [27]: 100.17%; Drug recovery [28]: 97.37%; pKa [29]: 9.7
CC(=O)n1ncc2c(=O)[nH]cnc21,,,,,,,,,,inactive,,
CCCc1nc(O)c2c[nH]nc2n1,,,,,,,,,,inactive,,
Cc1nc(O)c2c[nH]nc2n1,102.77%,2020 µg/mL,102.72%,100%,1480 µg/mL,3 min,-0.05,98.57%,Active,inactive,,Stability [2]: Stable; Stability [7]: Stable; Stability [8]: Stable; Stability [30]: Stable; Stability [10]: Stable
